Measured values reported in ChEMBL document CHEMBL3351848, “Novel insights into structure and function of factor XIIIa-inhibitor tridegin” (J Med Chem, 2014).
The source made the active and inactive calls. No cut-off for these calls is given here. Residues, ends and D or L forms follow the SMILES beside them.

What was measured:
[1] = biological target: T1, Coagulation factor XIII B chain (Homo sapiens) (UniProt P05160); experiment: Binding affinity to nonactivated recombinant F13B subunit (unknown origin) by microscale thermophoresis method
T1 sequence (whole entry): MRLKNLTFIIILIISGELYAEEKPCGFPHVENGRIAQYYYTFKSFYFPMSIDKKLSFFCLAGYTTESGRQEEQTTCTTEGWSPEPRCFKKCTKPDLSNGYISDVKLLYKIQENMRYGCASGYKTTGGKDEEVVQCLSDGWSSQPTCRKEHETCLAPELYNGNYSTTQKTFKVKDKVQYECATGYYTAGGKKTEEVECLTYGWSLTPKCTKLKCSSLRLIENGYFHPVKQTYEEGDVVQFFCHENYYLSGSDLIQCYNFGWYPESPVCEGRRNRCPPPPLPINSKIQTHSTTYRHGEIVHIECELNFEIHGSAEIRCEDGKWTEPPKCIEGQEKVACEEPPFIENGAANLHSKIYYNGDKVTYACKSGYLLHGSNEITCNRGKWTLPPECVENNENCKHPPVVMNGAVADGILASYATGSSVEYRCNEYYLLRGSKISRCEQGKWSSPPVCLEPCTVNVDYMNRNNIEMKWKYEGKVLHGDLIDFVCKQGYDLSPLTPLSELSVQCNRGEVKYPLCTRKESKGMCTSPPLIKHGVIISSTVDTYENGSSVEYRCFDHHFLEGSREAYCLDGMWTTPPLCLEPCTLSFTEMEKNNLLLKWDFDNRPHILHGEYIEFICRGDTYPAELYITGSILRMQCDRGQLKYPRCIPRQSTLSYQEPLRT
Summary of the method: (§1)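 Carboxyfluorescein-labeled peptide (2 μM solution, before mixing) in 50 mM Tris-HCl pH 7.5, 0.9% w/v NaCl, with Tween-20 to 0.1% final. Mixed with an equal volume of protein (FXIIIa, FXIII-A or FXIII-B) in the same buffer, 15 concentrations spanning 3.1 μM to 0.1 nM. After 20 min incubation, the mixture was loaded into glass capillaries and thermophoresis read three times per capillary.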

[2] = biological target: T2, Coagulation factor XIII A chain (Homo sapiens) (UniProt P00488); experiment: Inhibition of recombinant F13a (unknown origin) using H-Tyr-Glu(pNA)-Val-Lys-Val-Ile-Gly-NH2 as substrate by chromogenic assay
T2 sequence (whole entry): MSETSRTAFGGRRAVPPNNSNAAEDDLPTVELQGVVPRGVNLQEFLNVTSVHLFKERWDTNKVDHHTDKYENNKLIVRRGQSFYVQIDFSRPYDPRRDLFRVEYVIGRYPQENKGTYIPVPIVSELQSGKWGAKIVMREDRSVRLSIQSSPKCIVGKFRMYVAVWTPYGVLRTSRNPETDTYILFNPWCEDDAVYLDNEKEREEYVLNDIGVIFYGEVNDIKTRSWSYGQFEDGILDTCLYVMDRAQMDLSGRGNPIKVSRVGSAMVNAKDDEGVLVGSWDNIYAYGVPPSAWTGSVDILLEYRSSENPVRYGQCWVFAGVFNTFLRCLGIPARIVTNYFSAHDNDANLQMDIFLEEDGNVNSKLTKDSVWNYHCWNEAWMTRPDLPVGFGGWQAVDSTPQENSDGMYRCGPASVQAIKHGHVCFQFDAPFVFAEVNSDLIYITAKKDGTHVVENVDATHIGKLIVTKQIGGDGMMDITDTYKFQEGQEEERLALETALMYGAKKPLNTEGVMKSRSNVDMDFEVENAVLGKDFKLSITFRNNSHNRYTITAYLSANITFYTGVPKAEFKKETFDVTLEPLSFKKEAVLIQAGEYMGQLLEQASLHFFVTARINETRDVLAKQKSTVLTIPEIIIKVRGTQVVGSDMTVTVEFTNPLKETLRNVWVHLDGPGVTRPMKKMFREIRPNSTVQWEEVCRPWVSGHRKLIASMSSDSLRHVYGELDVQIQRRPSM

[3] = biological target: T2, Coagulation factor XIII A chain (Homo sapiens); experiment: Binding affinity to nonactivated recombinant F13A subunit (unknown origin) by microscale thermophoresis method; summary of the method: as §1
[4] = biological target: T3, Protein-glutamine gamma-glutamyltransferase (Homo sapiens) (UniProt P21980); experiment: Inhibition of human TGase-2 using fluorogenic FRET substrate at 10 uM
T3 sequence (whole entry): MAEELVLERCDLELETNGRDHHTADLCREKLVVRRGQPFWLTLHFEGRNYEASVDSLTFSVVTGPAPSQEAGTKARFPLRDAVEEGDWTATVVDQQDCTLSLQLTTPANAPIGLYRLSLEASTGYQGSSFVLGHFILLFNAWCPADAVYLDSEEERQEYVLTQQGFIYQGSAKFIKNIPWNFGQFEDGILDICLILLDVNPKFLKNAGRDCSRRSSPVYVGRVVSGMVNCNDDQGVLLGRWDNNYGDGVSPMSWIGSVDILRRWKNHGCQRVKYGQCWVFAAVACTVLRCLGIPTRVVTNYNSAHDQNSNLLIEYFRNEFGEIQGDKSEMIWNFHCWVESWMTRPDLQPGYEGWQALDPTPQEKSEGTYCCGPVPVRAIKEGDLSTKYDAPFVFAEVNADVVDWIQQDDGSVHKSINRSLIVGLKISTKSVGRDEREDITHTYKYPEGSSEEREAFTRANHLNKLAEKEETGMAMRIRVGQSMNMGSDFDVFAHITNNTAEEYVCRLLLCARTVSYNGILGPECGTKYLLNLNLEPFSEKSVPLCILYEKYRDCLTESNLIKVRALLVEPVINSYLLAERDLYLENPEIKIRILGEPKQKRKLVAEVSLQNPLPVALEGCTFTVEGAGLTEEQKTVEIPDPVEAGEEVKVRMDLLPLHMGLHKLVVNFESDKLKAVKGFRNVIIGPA

Activity [1]: inactive
inhibition [2]: inactive
Activity [3]: inactive
inhibition [4]: < 10%
SMILES: CC[C@H](C)[C@H](NC(=O)CNC(=O)[C@H](CCC(N)=O)NC(=O)[C@H](Cc1cnc[nH]1)NC(=O)[C@H](Cc1c[nH]c2ccccc12)NC(=O)[C@H](CCC(=O)O)NC(=O)[C@H](CCCCN)NC(=O)[C@H](CS)NC(=O)[C@@H]1CCCN1C(=O)[C@H](CC(C)C)NC(=O)[C@H](CC(C)C)NC(=O)[C@@H](N)CCCCN)C(=O)N1CCC[C@H]1C(=O)N[C@@H](CC(N)=O)C(=O)N1CCC[C@H]1C(=O)N[C@@H](CCCNC(=N)N)C(=O)N[C@@H](CS)C(=O)N[C@@H](Cc1c[nH]c2ccccc12)C(=O)N[C@@H](CS)C(=O)NCC(=O)N[C@@H](C)C(=O)N[C@@H](CC(=O)O)C(=O)N[C@@H](CC(C)C)C(=O)N[C@@H](CCC(=O)O)C(=O)N[C@@H](CS)C(=O)N[C@@H](C)C(=O)N[C@@H](CCC(N)=O)C(=O)N[C@@H](CC(=O)O)C(=O)N[C@@H](CCC(N)=O)C(=O)N[C@@H](Cc1ccc(O)cc1)C(=O)N[C@@H](CS)C(=O)N[C@@H](C)C(=O)N[C@@H](Cc1ccccc1)C(=O)N[C@H](C(=O)N1CCC[C@H]1C(=O)N[C@@H](CCC(N)=O)C(=O)N[C@@H](CS)C(=O)O)[C@@H](C)CC (H-KLLPCKEWHQGIPNPRCWCGADLECAQDQYCAFIPQC-OH)
